# Experiments:
# Mus musculus [1] = experiment: Antitumor activity against P388 leukemia in mice at a dose of 24 mg/kg administered intraperitoneally for 5 days; assay type: functional; conditions: route intraperitoneal
# Outline: (§1)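 CDF1 hybrid male or female mice, 10 per group, were inoculated ip on day 0 with 10^6 viable P388 leukemia cells. Drug in distilled water was given ip (0.1 mL/10 g body weight) daily on days 1-5, with vehicle, 5-fluorouracil and BD 84 controls given the same way. T/C = median survival of treated/controls × 100; T/C > 128% counted as significant.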
# Calf thymus DNA = experiment: Apparent DNA affinity constant; assay type: nucleic-acid assay; conditions: Bos taurus
# Outline: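 Apparent DNA affinity constant was measured by competition with ethidium bromide. Buffer was 20 mM Na2HPO4/NaH2PO4, 0.1 M NaCl, 1 mM EDTA, pH 7.4, with calf thymus DNA at 10 μg/mL. Values are given in 10^6 M⁻¹.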
# Mus musculus [2] = experiment: Antitumor activity against P388 leukemia in mice at a dose of 50 mg/kg administered intraperitoneally for 5 days; assay type: functional, organism-based; parameters: dose 50 mg/kg; outline: as §1
# Mus musculus [3] = experiment: Antitumor activity against P388 leukemia in mice at a dose of 12 mg/kg administered intraperitoneally for 5 days; assay type: functional; conditions: route intraperitoneal
# Outline: (§2)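 CDF1 hybrid male or female mice, 10 per group, were inoculated ip with 10^6 viable P388 cells on day 0. Drugs in distilled water were given ip (0.1 mL/10 g body weight) daily D1-5. Vehicle, 5-fluorouracil and BD 84 were given the same way. T/C = median survival day of treated / controls × 100; T/C > 128% was significant; cures counted at D60.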
# Mus musculus [4] = experiment: Antitumor activity against P388 leukemia in mice at a dose of 6 mg/kg administered intraperitoneally for 5 days; assay type: functional; conditions: route intraperitoneal; outline: as §1
# L1210 = experiment: Ability to reduce the cell count to 50% in L1210 culture cells; assay type: functional; conditions: Mus musculus, read-out: ID50 (the source's name)
# Outline: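 L1210 cells in exponential growth in RPMI 1640 with 2 mM glutamine, penicillin/streptomycin and 10% FCS, 37 °C, 5% CO2. Drugs dissolved in distilled water were added to cells at 0.8 × 10^5 cells/mL for 48 h, then cells were counted. ID50 is the concentration halving cell proliferation versus controls, from regression of dose-response data; mean of two independent experiments.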
# Mus musculus [5] = experiment: Median survival day in B16 melanoma infected mice when a dose of 2.5 mg/kg administered intraperitoneally; assay type: functional; conditions: route intraperitoneal
# Outline: (§3)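 B16 melanoma in hybrid BD F1 mice. At D0 each mouse was inoculated ip with 0.5 mL of homogenate made from 1 g of tumour in 10 mL of physiological serum. Compounds were given ip daily at the stated doses for 9 days (D1-9), with cis-platinum 0.5 mg/kg under the same schedule as positive control.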
# Mus musculus [6] = experiment: Survivors at day 60 when a dose of 10 mg/kg to B16 melanoma infected mice; 0/10; assay type: functional
# Mus musculus [7] = experiment: Median survival day in B16 melanoma infected mice when a dose of 1.25 mg/kg administered intraperitoneally; assay type: functional; conditions: route intraperitoneal; outline: as §3
# Mus musculus [8] = experiment: Antitumor activity against P388 cells at a dose of 10 mg/kg administered intraperitoneally to P388 leukemia model; assay type: functional; conditions: route intraperitoneal
# Outline: (§4)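 Mice were inoculated ip with 10^6 P388 leukemia cells at D0, then given a single ip drug dose on D1. Weight change was recorded. T/C % = median survival day of treated / controls × 100; survivors counted at D30; 10 mice per dose group, 20 controls.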
# Mus musculus [9] = experiment: Antitumor activity against B16 melanoma infected intraperitoneally; assay type: functional
# Outline: (§5)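 Hybrid BD F1 mice were inoculated ip at D0 with 0.5 mL of B16 melanoma homogenate (1 g tumor in 10 mL physiological serum). Drugs were given ip daily D1-9. Cisplatin 0.5 mg/kg was the positive control under the same schedule.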
# Mus musculus [10] = experiment: Median survival day of P388 leukemia model when a dose of 20 mg/kg administered intraperitoneally; assay type: functional; conditions: route intraperitoneal
# Outline: (§6)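 P388 leukaemia in CDF1 hybrid mice, 10 per group. At D0, 10^6 viable cells were inoculated ip, followed by a single ip dose of drug in distilled water on D1. Weight change, median survival day, T/C (treated/control median survival × 100) and survivors at D30 were recorded. Controls were 20 mice.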
# Mus musculus [11] = experiment: Median survival day in B16 melanoma infected mice when a dose of 10 mg/kg administered intraperitoneally; assay type: functional; conditions: route intraperitoneal; outline: as §3
# Mus musculus [12] = experiment: Survivors at day 30 when a dose of 40 mg/kg to P388 leukemia mice model; 0/10; assay type: functional
# Mus musculus [13] = experiment: Survivors at day 30 when a dose of 5 mg/kg to P388 leukemia mice model; 0/10; assay type: functional
# Mus musculus [14] = experiment: Weight change in g when a dose of 40 mg/kg administered intraperitoneally to P388 leukemia mice model; assay type: functional; conditions: route intraperitoneal
# Outline: (§7)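 P388 model with a single ip dose. Mice (10 per group) were inoculated ip at D0 with 10^6 P388 cells and given one ip drug dose at D1. Body-weight change (g), median survival day, T/C and survivors at D30 were recorded.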
# Mus musculus [15] = experiment: Survivors at day 30 when a dose of 20 mg/kg to P388 leukemia mice model; 0/10; assay type: functional; outline: as §6
# Mus musculus [16] = experiment: Weight change in g when a dose of 10 mg/kg administered intraperitoneally to P388 leukemia mice model; assay type: functional; conditions: route intraperitoneal; outline: as §7
# Mus musculus [17] = experiment: Median survival day of P388 leukemia model when a dose of 5 mg/kg administered intraperitoneally; assay type: functional; conditions: route intraperitoneal; outline: as §6
# Mus musculus [18] = experiment: Antitumor activity against P388 leukemia in mice at a dose of 10 mg/kg administered intraperitoneally for 5 days; assay type: functional; conditions: route intraperitoneal; outline: as §2
# Mus musculus [19] = experiment: Antitumor activity against P388 leukemia in intraperitoneally for 5 days; assay type: functional; outline: as §2
# Mus musculus [20] = experiment: Weight change in g when a dose of 1.25 mg/kg administered intraperitoneally to mice; assay type: functional; conditions: route intraperitoneal
# Outline: (§8)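 Hybrid BDF1 mice were inoculated ip at D0 with 0.5 mL of B16 melanoma homogenate (1 g tumor in 10 mL physiological serum). Drug was given ip daily on days 1-9, with cis-platinum 0.5 mg/kg as positive control on the same schedule.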
# Mus musculus [21] = experiment: Antitumor activity against P388 cells at a dose of 5 mg/kg administered intraperitoneally to P388 leukemia model; assay type: functional; conditions: route intraperitoneal; outline: as §4
# Mus musculus [22] = experiment: Antitumor activity against P388 leukemia in mice at a dose of 1.25 mg/kg administered intraperitoneally for 5 days; assay type: functional; conditions: route intraperitoneal; outline: as §2
# Mus musculus [23] = experiment: Antitumor activity against P388 leukemia in mice at a dose of 20 mg/kg administered intraperitoneally; assay type: functional, organism-based; parameters: dose 20 mg/kg; outline: as §2
# Mus musculus [24] = experiment: Antitumor activity against B16 melanoma infected mice at a dose of 2.5 mg/kg administered intraperitoneally; assay type: functional; conditions: route intraperitoneal; outline: as §5
# Mus musculus [25] = experiment: Weight change in g when a dose of 5 mg/kg administered intraperitoneally to P388 leukemia mice model; assay type: functional; conditions: route intraperitoneal; outline: as §7
# Mus musculus [26] = experiment: Weight change in g when a dose of 10 mg/kg administered intraperitoneally to B16 melanoma infected mice; assay type: functional; conditions: route intraperitoneal; outline: as §8
# Mus musculus [27] = experiment: Antitumor activity against P388 leukemia in mice at a dose of 0.625 mg/kg administered intraperitoneally for 5 days; assay type: functional; conditions: route intraperitoneal; outline: as §2
# Mus musculus [28] = experiment: Median survival day of P388 leukemia model when a dose of 10 mg/kg administered intraperitoneally; assay type: functional; conditions: route intraperitoneal; outline: as §6
# Mus musculus [29] = experiment: Antitumor activity against B16 melanoma infected mice at a dose of 1.25 mg/kg administered intraperitoneally; assay type: functional; conditions: route intraperitoneal; outline: as §5
# Mus musculus [30] = experiment: Weight change in g when a dose of 5 mg/kg administered intraperitoneally to B16 melanoma infected mice; assay type: functional; conditions: route intraperitoneal; outline: as §8
# Mus musculus [31] = experiment: Weight change in g when a dose of 20 mg/kg administered intraperitoneally to P388 leukemia mice model; assay type: functional; conditions: route intraperitoneal; outline: as §7
# Mus musculus [32] = experiment: Antitumor activity against P388 leukemia in mice at a dose of 2.5 mg/kg administered intraperitoneally for 5 days; assay type: functional; conditions: route intraperitoneal; outline: as §2
# Mus musculus [33] = experiment: Survivors at day 60 when a dose of 1.25 mg/kg to B16 melanoma infected mice; 0/10; assay type: functional
# Mus musculus [34] = experiment: Survivors at day 30 when a dose of 10 mg/kg to P388 leukemia mice model; 0/10; assay type: functional; outline: as §6
# Mus musculus [35] = experiment: Antitumor activity against P388 cells at a dose of 20 mg/kg administered intraperitoneally to P388 leukemia model; assay type: functional; conditions: route intraperitoneal; outline: as §4
# Mus musculus [36] = experiment: Weight change in g when a dose of 2.5 mg/kg administered intraperitoneally to B16 melanoma infected mice; assay type: functional; conditions: route intraperitoneal; outline: as §8
# Mus musculus [37] = experiment: Antitumor activity against P388 cells at a dose of 40 mg/kg administered intraperitoneally to P388 leukemia model; assay type: functional; conditions: route intraperitoneal; outline: as §4
# Mus musculus [38] = experiment: Median survival day in B16 melanoma infected mice when a dose of 5 mg/kg administered intraperitoneally; assay type: functional; conditions: route intraperitoneal; outline: as §3
# Mus musculus [39] = experiment: Survivors at day 60 when a dose of 5 mg/kg to B16 melanoma infected mice; 0/10; assay type: functional
# Mus musculus [40] = experiment: Survivors at day 60 when a dose of 2.5 mg/kg to B16 melanoma infected mice; 0/10; assay type: functional
# Mus musculus [41] = experiment: Median survival day of P388 leukemia model when a dose of 40 mg/kg administered intraperitoneally to mice; assay type: functional; conditions: route intraperitoneal; outline: as §6
# Mus musculus [42] = experiment: Antitumor activity against B16 melanoma infected mice at a dose of 10 mg/kg administered intraperitoneally; assay type: functional; conditions: route intraperitoneal; outline: as §5
# Mus musculus [43] = experiment: Antitumor activity against P388 leukemia in mice at a dose of 20 mg/kg administered intraperitoneally for 5 days; assay type: functional; conditions: route intraperitoneal; outline: as §2
# Mus musculus [44] = experiment: Antitumor activity against P388 leukemia in mice at a dose of 5 mg/kg administered intraperitoneally for 5 days; assay type: functional; conditions: route intraperitoneal; outline: as §1
# Mus musculus [45] = experiment: Antitumor activity against P388 leukemia in mice at a dose of 40 mg/kg administered intraperitoneally for 5 days; assay type: functional; outline: as §1
structure (smiles),measurement,setting,value
Cc1cnc(NCCCN(C)C)c2c3ccccc3n(C)c12,T/C,Mus musculus [1],131%
same,K aff,Calf thymus DNA,150000 M⁻¹
same,T/C,Mus musculus [2],Toxic
same,T/C,Mus musculus [3],114%
same,T/C,Mus musculus [4],107%
same,IC50,L1210,350 nM
Cc1c[nH]c(NCCCN(C)C)c2c3cc(O)ccc3nc1-2,Median survival day,Mus musculus [5],38.75
same,Survivors,Mus musculus [6],0
same,Median survival day,Mus musculus [7],32
same,T/C,Mus musculus [8],139%
same,K aff,Calf thymus DNA,210000 M⁻¹
same,T/C,Mus musculus [9],160%
same,Median survival day,Mus musculus [10],15.5
same,Median survival day,Mus musculus [11],11.7
same,Survivors,Mus musculus [12],0
same,Survivors,Mus musculus [13],0
same,Weight change,Mus musculus [14],-1.4 g
same,Survivors,Mus musculus [15],0
same,Weight change,Mus musculus [16],0.3 g
same,Median survival day,Mus musculus [17],15.3
same,T/C,Mus musculus [18],148%
same,T/C,Mus musculus [19],186%
same,Weight change,Mus musculus [20],2.8 g
same,T/C,Mus musculus [21],139%
same,T/C,Mus musculus [22],150%
same,T/C,Mus musculus [23],Toxic
same,T/C,Mus musculus [24],141%
same,Weight change,Mus musculus [25],-0.1 g
same,Weight change,Mus musculus [26],0.5 g
same,T/C,Mus musculus [27],139%
same,Median survival day,Mus musculus [28],15.25
same,T/C,Mus musculus [29],116%
same,Weight change,Mus musculus [30],2.4 g
same,Weight change,Mus musculus [31],-0.8 g
same,T/C,Mus musculus [32],145%
same,Survivors,Mus musculus [33],0
same,IC50,L1210,90 nM
same,Survivors,Mus musculus [34],0
same,T/C,Mus musculus [35],142%
same,Weight change,Mus musculus [36],1.8 g
same,T/C,Mus musculus [37],139%
same,Median survival day,Mus musculus [38],44
same,Survivors,Mus musculus [39],0
same,Survivors,Mus musculus [40],0
same,Median survival day,Mus musculus [41],15.3
same,T/C,Mus musculus [42],42%
COc1ccc2c(c1)c1c(NCCCN(C)C)ncc(C)c1n2C,K aff,Calf thymus DNA,360000 M⁻¹
same,T/C,Mus musculus [43],150%
same,T/C,Mus musculus [18],160%
same,T/C,Mus musculus [44],134%
same,T/C,Mus musculus [45],Toxic
same,IC50,L1210,130 nM
Cc1cnc(NCC(C)CN(C)C)c2c3cc(O)ccc3n(C)c12 (centres undefined),K aff,Calf thymus DNA,140000 M⁻¹
same,IC50,L1210,10 nM

# — ChEMBL document CHEMBL1124035, “1-Amino-substituted 4-methyl-5H-pyrido[4,3-b]indoles (gamma-carbolines) as tricyclic analogues of ellipticines: a new class of antineoplastic agents” (1988)
